# From PubChem BioAssay
# Jurkat NFkB inh: inhibitors of induced NF-kB luciferase reporter, primary screen, TCR NF-kB activation inhibitor project, cell-based, luminescence, uHTS; Jurkat, PMA/ionomycin-induced NF-kB luciferase reporter; inhibition, % at 4 µM; actives 0.53% (n = 330,000); in the data active = inhibition above about 50%
# Lipid droplet: inhibitors of hepatocyte lipid droplet formation, primary screen, imaging, high-throughput imaging, BODIPY stain; AML12 mouse hepatocytes, oleate lipid droplets; inhibition, % at 6.5 µM; actives 0.4% (n = 240,000); AID 1656, 2009;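 active = lipid droplet intensity inhibited by at least 50%, with more than 500 cells counted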
#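 Material: mouse AML12 hepatocyte cell line, fixed after treatment; Timing: compound with oleate, overnight; Technique: high-content imaging of BODIPY-stained droplets and DAPI nuclei; Probe or stimulus: oleate, 100 µM final; Dosing: compound at 6.5 µM only.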
# iPSC survival up: enhancers of single-cell hiPSC survival, primary screen, ATPlite luminescence | 100% = ROCK inhibitor wells, 0% = DMSO | actives 0.044% (n = 360,000) | survival enhancement, % at 20 µM; in the data active = survival enhancement above about 18%;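 also: cells exposed to compounds for 16 hours before the ATP read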
# TAG inh: inhibitors of triacylglycerol accumulation, primary screen, cell-based, uHTS, fluorescence, H9c2 | H9c2 cells, Nile Red lipid (TAG) fluorescence; cells loaded with 200 µM oleic acid | inhibition, % at 12.5 µM | actives 0.66% (n = 230,000) | AID 651582, 2012;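 active = pattern-corrected inhibition of lipid staining of at least 50% with the nuclear-stain viability signal not falling by more than 50%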;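 also: 0% = DMSO wells and 100% = triacsin C control wells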
# Gli-Sufu block: Gli-Sufu pathway antagonists, primary screen, luciferase luminescence, Sufu-KO-LIGHT cells, uHTS | actives 0.74% (n = 340,000) | inhibition, % at 5 µM | Sufu-KO-LIGHT fibroblasts, Gli luciferase reporter luminescence;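 active = inhibition above about 55%, limit read from the data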;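 also: 0% = DMSO-treated cells and 100% = wells with medium but no cells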
# 697 NFkB inh: inhibitors of PMA/ionomycin-induced NF-kB reporter, 697 cells, primary screen, B-cell NF-kB inhibitor project, cell-based, luminescence, uHTS | 697 B-cell NF-kB luciferase reporter, 16 h | inhibition, % at 4 µM | actives 0.33% (n = 330,000) | AID 435022, 2010; in the data active = inhibition above about 35%
# Gli antag conf: Gli-SUFU pathway antagonists, confirmation, single concentration, luciferase luminescence, Sufu-KO-LIGHT cells. inhibition, % at 5 µM. actives 40% (n = 2,500). shares compounds with Gli-Sufu block. Gli luciferase reporter. AID 602428, 2012;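 active = mean inhibition at 5 µM reaching about 45%, limit read from the data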;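 also: plate controls were DMSO-treated cells for no effect and wells lacking cells for full effect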
# Gli cytotox: cytotoxicity in Sufu-KO-LIGHT cells, confirmation, cytotoxicity control for Gli-SUFU antagonist project, cell-based, ATP luminescence, single concentration. shares compounds with Gli-Sufu block. cytotoxicity, % at 5 µM. actives 32% (n = 2,500);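 active = mean cytotoxicity at 5 µM above about 25%, limit read from the data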;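 also: cells exposed to compound overnight for roughly 16 to 18 hours; plate controls were DMSO wells with cells for no effect and medium without cells for full effect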
# Wnt3a cs: Wnt3a reporter signal inhibition, confirmation, counter-screen for Gli-SUFU antagonist project, Wnt-LIGHT cells, luminescence, single concentration. shares compounds with Gli-Sufu block. Wnt3a-driven luciferase reporter. inhibition, % at 6.25 µM. actives 20% (n = 2,500). AID 651995, 2013;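 active = mean inhibition above about 25%, limit read from the data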
# Numbers without * were called inactive; x = no result shown. In the library only some 1.8% were active in any assay of this set; here they are far more common.
SMILES,Jurkat NFkB inh,Lipid droplet,iPSC survival up,TAG inh,Gli-Sufu block,697 NFkB inh,Gli antag conf,Gli cytotox,Wnt3a cs
CCn1c(C(=O)O)c(CC(=O)Nc2ccccc2OC)c2ccccc21,11.4,x,1.7,x,-3.3,7.7,x,x,x
O=S(=O)(c1cccc(Cl)c1)N1CCSc2ccccc21,-1.9,x,-0.4,9.3,-15.3,7.7,x,x,x
CCCCOC(=O)C1=C(C)NC(=O)NC1c1ccccc1 (stereo not drawn),2.7,7.9,-0.6,x,-2.8,2.9,x,x,x
O=C(c1ccc(=O)[nH]n1)N1CCN(S(=O)(=O)c2ccc3ccccc3c2)CC1,2.6,-11.0,-0.3,-3.9,63.5*,12.5,13.6,1.2,-8.1
Cc1cccc(C(=O)NC2CCN(C(=O)Nc3ccccc3C)CC2)c1,1.4,44.9,-1.6,14.9,66.7*,6.3,24.2,0.4,3.5
Cc1cc(Nc2cc(Cl)nc(Sc3ccc(NC(=O)C4CC4)cc3)n2)n[nH]1,-13.7,x,-0.8,-4.8,2.8,-25.7,x,x,x
CCN(CC)S(=O)(=O)c1cc(OC)ccc1N=Nc1ccc(O)c2ncccc12,16.1,-2.5,-0.4,x,23.1,8.0,x,x,x
O=C(CCN1C(=O)/C(=C\c2ccccc2)SC1=S)NNC(=O)c1ccccc1O,0.9,-9.6,0.0,x,-5.6,18.9,x,x,x
CC1OC(c2ccccc2)OC2COC(c3ccccc3)OC12 (stereo not drawn),x,x,2.6,-0.2,3.0,x,x,x,x
C=COCCCNc1ncnc2sc(-c3ccccc3)cc12,22.6,6.9,-0.3,x,61.2*,-13.4,47.8*,38.8*,2.2
COC(=O)c1ccsc1NS(=O)(=O)c1ccccc1,5.2,-7.6,-0.4,-8.5,3.9,-7.5,x,x,x
COC(=O)CCC(C)N1CCC(Oc2ccc(C(=O)N3CCCC3)cc2)CC1 (stereo not drawn),-12.4,19.4,-0.4,-3.8,-8.3,-7.2,x,x,x
CN1CCc2nc(NC(=O)c3cccc(OC(F)F)c3)sc2C1,-36.2,-0.7,1.5,x,68.5*,-29.2,10.2,11.2,-101.4
CN1CCN(C(=O)CCNC(=O)Cn2ccc3ccccc3c2=O)CC1,-3.4,9.3,1.7,3.4,99.5*,-3.3,9.5,1.9,-8.8
Cc1ccc(S(=O)(=O)N2C[C@@H]3CCCC[C@@H]3[C@@H](C)[C@H]2c2cn(Cc3ccccc3)c3ccccc23)cc1,x,x,1.3,-2.9,87.5*,26.4,84.9*,31.6*,7.5
CCN(CC)S(=O)(=O)c1ccc(NS(=O)(=O)CC23CCC(CC2=O)C3(C)C)cc1 (stereo not drawn),-2.6,3.7,-1.2,x,-3.0,-5.6,x,x,x
O=C(Nc1ccc2nc(-c3cccs3)[nH]c2c1)c1cccs1,-33.7,37.4,-4.7,42.2,-17.9,-77.7,x,x,x
CCC1(O)C(=O)OCc2c1cc1n(c2=O)Cc2cc3c(N)cccc3nc2-1 (stereo not drawn),x,x,-4.4,14.6,84.4*,x,62.8*,48.9*,-83.4
CCCCN(CC)CCCNC(=O)c1cc2c(-c3ccc(OC)c(OC)c3)nn(C)c2s1,-47.8,-7.6,-0.5,x,56.4*,1.3,17.5,10.8,-13.6
COc1ccc(NC(=O)N(C)[C@H]2C[C@H]3c4[nH]c5ccc(-c6cccc(C)c6)cc5c4CCN3C[C@H]2[C@H](C)O)cc1,x,x,-4.5,46.1,x,x,x,x,x
CC1=C(C(=O)OC(C)C)C(c2ccccc2)NC(=O)N1C (stereo not drawn),5.3,-16.0,-0.5,x,57.2*,1.6,26.3,1.1,-8.7
COc1cc(CNCc2cc(OC)ccc2OC)cc(OC)c1,13.9,-13.8,-0.5,-18.1,57.2*,-12.3,14.4,9.9,-1.6
